Assay results published in ChEMBL document CHEMBL4368943 (J Med Chem, 2019).
Activity calls are given as the source filed them. The calls are words filed in the database; no cut-off is given here.

Assays:
[1] = molecular target: T1, von Hippel-Lindau disease tumor suppressor/Estrogen receptor/Cullin-2 (Homo sapiens, UniProt P03372+P40337+Q13617); test: Protac activity against VHL/cullin2/ERalpha in human MCF7 cells assessed as ERalpha degradation by measuring ER protein/GADPH ratio at 1 nM after 4 hrs by Western blot analysis relative to control; format: cell-based
T1 sequence (P03372 whole entry, looked up): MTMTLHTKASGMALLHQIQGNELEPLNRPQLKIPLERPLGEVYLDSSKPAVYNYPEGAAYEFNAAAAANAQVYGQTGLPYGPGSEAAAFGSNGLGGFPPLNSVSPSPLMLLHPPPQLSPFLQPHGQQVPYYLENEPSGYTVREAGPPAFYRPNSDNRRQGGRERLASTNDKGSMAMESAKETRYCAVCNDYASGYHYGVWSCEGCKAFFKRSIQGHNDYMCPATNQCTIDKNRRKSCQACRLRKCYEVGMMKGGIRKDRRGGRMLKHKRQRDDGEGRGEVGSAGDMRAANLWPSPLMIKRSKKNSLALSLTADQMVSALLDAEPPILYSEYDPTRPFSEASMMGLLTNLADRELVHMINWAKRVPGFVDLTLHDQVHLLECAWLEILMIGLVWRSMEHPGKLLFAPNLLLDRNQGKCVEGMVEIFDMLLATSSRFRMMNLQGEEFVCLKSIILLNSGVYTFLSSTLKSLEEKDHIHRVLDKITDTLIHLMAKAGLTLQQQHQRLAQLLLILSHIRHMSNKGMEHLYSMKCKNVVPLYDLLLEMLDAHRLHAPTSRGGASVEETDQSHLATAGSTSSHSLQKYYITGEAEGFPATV
T1 sequence (P40337 whole entry, looked up): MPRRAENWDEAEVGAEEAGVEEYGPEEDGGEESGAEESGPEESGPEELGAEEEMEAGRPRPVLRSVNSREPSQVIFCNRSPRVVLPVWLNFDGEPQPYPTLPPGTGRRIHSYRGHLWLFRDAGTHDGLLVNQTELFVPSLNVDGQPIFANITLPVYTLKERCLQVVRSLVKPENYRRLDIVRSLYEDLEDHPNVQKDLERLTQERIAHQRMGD
T1 sequence (Q13617 whole entry, looked up): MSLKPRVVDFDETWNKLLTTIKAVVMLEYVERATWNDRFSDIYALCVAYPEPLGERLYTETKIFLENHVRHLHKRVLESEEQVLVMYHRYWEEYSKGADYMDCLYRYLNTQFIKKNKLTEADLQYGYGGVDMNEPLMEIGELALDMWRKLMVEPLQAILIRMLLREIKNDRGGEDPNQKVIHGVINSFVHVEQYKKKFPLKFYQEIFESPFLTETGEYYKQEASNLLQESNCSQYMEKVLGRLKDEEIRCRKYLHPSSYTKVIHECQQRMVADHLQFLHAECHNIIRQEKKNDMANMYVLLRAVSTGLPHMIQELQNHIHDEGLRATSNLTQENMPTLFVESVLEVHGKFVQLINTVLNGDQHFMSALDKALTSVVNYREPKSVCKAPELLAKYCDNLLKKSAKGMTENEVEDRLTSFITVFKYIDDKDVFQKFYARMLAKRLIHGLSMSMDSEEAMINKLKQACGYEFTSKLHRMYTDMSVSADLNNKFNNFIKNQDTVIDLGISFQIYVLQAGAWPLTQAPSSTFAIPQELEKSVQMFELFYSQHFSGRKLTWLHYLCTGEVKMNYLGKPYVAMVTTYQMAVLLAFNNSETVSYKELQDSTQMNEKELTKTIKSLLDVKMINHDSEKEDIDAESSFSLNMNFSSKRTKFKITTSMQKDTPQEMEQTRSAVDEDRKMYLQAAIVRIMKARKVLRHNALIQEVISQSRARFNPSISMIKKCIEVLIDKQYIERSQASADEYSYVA
In short: (§1)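 MCF-7 cells (DMEM, 10% FBS, passages 3−8) exposed 4 h. Lysed in RIPA with protease inhibitors; equal protein on 10% SDS-PAGE, PVDF, anti-ERα blot. Membranes stripped and reprobed for GAPDH. ERα/GAPDH ratio normalized to DMSO = 100; DC50 from densitometry of the dose series.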

[2] = molecular target: T1, von Hippel-Lindau disease tumor suppressor/Estrogen receptor/Cullin-2; test: Protac activity against VHL/cullin2/ERalpha in human MCF7 cells assessed as ERalpha degradation by measuring ER protein/GADPH ratio at 1000 nM after 4 hrs by Western blot analysis relative to control; format: cell-based; in short: as §1
[3] = molecular target: T1, von Hippel-Lindau disease tumor suppressor/Estrogen receptor/Cullin-2; test: Protac activity against VHL/cullin2/ERalpha in human MCF7 cells assessed as ERalpha degradation by measuring ER protein/GADPH ratio at 10 nM after 4 hrs by Western blot analysis relative to control; format: cell-based; in short: as §1
[4] = molecular target: T1, von Hippel-Lindau disease tumor suppressor/Estrogen receptor/Cullin-2; test: Protac activity against VHL/cullin2/ERalpha in human MCF7 cells assessed as ERalpha degradation by measuring ER protein/GADPH ratio at 100 nM after 4 hrs by Western blot analysis relative to control; format: cell-based; in short: as §1
[5] = tested on: MCF7; test: Inhibition of cell growth in human MCF7 cells after 4 days by wst-8-based colorimetric analysis; format: functional; conditions: MCF7, 96 h
In short: (§2)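 Cells seeded at 1500/well overnight, then exposed to graded compound doses for 4 days. Growth read by colorimetric WST-8 assay. GI50 from fitted curves. MCF-7 cells were kept in DMEM, 10% FBS, passages 3−8; human mammary epithelial cells were run the same way.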

[6] = tested on: MCF7; test: Inhibition of cell growth in human MCF7 cells after 4 days by wst-8-based colorimetric analysis relative to control; format: functional; in short: as §2
[7] = tested on: MCF7; test: Antiproliferative activity against human MCF7 cells at 10 to 300 nM after 5 days by crystal violet staining based assay; format: functional, cell-based
In short: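 MCF-7 cells in DMEM with 10% FBS and penicillin/streptomycin, passages 3−8, exposed to compounds at 10, 100 and 300 nM for 5 days, then fixed and stained with crystal violet.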

[8] = Binding affinity to His-TEV-tagged VHL (54 to 213 residues) (unknown origin)/Elongin B (1 to 118 residues)/Elongin C (1 to 96 residues) expressed in Escherichia coli BL21(DE3) by FP assay; design: species or system Homo sapiens
In short: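 Competitive FP. Tracer is a fluorescent VHL ligand (Kd 2.3 nM). VHL–ElonginB/C complex and tracer each at 5 nM final, preincubated. Compound in DMSO (5 µL into 95 µL) for 60 min at room temperature with shaking. Ex 485/em 530 nm. IC50 by nonlinear regression; Ki from probe KD and protein/probe concentrations. Duplicate, three independent experiments.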

Question: For `CCN(CCOCCOCCOCCC(=O)N[C@H](C(=O)N1C[C@H](O)C[C@H]1C(=O)N[C@@H](C)c1ccc(-c2scnc2C)cc1)C(C)(C)C)CCOc1ccc(C(=O)c2c(-c3ccc(O)cc3)sc3cc(O)ccc23)cc1`, which Ratio [1] is on record?
Answer: 101

Question: And the Ratio [2]?
Answer: 67

Question: And the Ratio [3]?
Answer: 0.6

Question: What about the Ratio [4] of the same compound?
Answer: 0.4

Question: Which GI50 [5] does the source give for `C[C@]12CC[C@@H]3c4ccc(O)cc4C[C@@H](CCCCCCCCC[S+]([O-])CCCC(F)(F)C(F)(F)F)[C@H]3[C@@H]1CC[C@@H]2O` (stereo partly drawn) [FULVESTRANT] here?
Answer: 0.17 nM

Question: And the Imax [6]?
Answer: 43.8%

Question: What about the Activity [7] of the same compound?
Answer: Active

Question: Which IC50 [8] does the source give for `CC(=O)N[C@H](C(=O)N1C[C@H](O)C[C@H]1C(=O)N[C@@H](C)c1ccc(-c2scnc2C)cc1)C(C)(C)C` here?
Answer: 196 nM
